Screening data as filed in PubChem.
HKDC1 inh: HKDC1 (human) hexokinase inhibition. Q2TB90. recombinant HKDC1, G6PDH/diaphorase resazurin coupled fluorescence. inhibition, % at 20 µM. actives 0.16% (n = 340,000);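 active = inhibition above about 35% when tested at 20 µM, limit read from the data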
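test system = in-house recombinant HK5 (HKDC1) enzyme | amount = HKDC1 at 5 µg/mL | control set = DMSO-enzyme wells negative, buffer-substituted wells positive | compound = one dose of 20 µM, 1% DMSO | schedule = reaction time 90 min, room temperature, protected from light | technique = resorufin fluorescence at 613 nm | reagent = glucose with 1 mM ATP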
Diaphorase act: diaphorase activation or chemical reduction counter-screen; Diaphorase/resazurin coupled assay, resorufin fluorescence, 16 min; active compounds read high; 1 = vehicle wells, 0 = NADH-free wells; activation factor at 20 µM; actives 0.005% (n = 190,000); AID 1229;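 active = diaphorase activity raised at least twofold by the compound at 20 µM; inactive = activation factor below 2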
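Test system: Clostridium kluyveri diaphorase, purified enzyme; input: enzyme 0.07 U/mL final; buffer or medium: 50 mM HEPES pH 7.4 with 4.542 mM MgCl2, 0.005% Tween 20; also added: 0.114 mM NADH and 0.1 mM resazurin, final amounts; schedule: 16 min enzyme reaction, ambient temperature; technique: fluorescence of resorufin, 544 nm excitation, 590 nm emission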
Diaph inh CS: inhibits diaphorase or chemically oxidizes, flagging diaphorase assay artifacts; diaphorase resazurin-to-resorufin fluorescence, NADH, 16 min; bacterial (C. kluyveri) enzyme, not human; inhibition, % at 20 µM; actives 0.69% (n = 190,000);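 active = primary screen inhibition at 20 µM above a set limit, cut at about 50% in these data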
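controls = No-NADH positive control and DMSO neutral control | system = Clostridium kluyveri diaphorase enzyme | timing = reaction incubation of 16 min at room temperature | signal = resorufin fluorescence 544/590 nm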
G6PDH CS: L. mesenteroides G6PDH inhibition counter-screen. Purified L. mesenteroides G6PDH, diaphorase/resazurin coupled fluorescence, 45 min. inhibition, % at 5 µM. actives 0.12% (n = 200,000); in the data active = inhibition above about 50%
PfG6PD inh: PfG6PD (Plasmodium falciparum) enzyme inhibition. actives 0.78% (n = 350,000). inhibition, % at 20 µM. PfGluPho enzyme, NADPH resazurin-diaphorase fluorescence;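 active = inhibition reaching at least a set limit at 20 µM in the primary screen, cut at about 59% in these data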
Numbers stand for hits; 0 = inactive; - = no result shown. An excerpt weighted towards active compounds, which were near 1.3% of everything screened.

SMILES | HKDC1 inh | Diaphorase act | Diaph inh CS | G6PDH CS | PfG6PD inh
Cc1ccc(S(=O)(=O)N2CCC(C(N)=O)CC2)c(C)c1C | 0 | 0 | 0 | 0 | 0
CC[n+]1c(/C=C/N(C)c2ccccc2)n(-c2ccccc2)c2ccc(-c3nc4ccccc4s3)cc21 | 0 | - | - | - | 75
COc1cc(NC(C)=O)c2ncccc2c1[N+](=O)[O-] | 0 | 0 | 61 | 0 | 0
COc1ccc(-n2c(N)c(C(=O)NCc3ccco3)c3nc4ccccc4nc32)cc1 | 0 | 0 | 54 | 0 | 0
Cc1ccc(Nc2nnc(SCC(=O)NCCN3C(=O)CSC3=O)s2)cc1C | 0 | 0 | 0 | 0 | 0
O=C(CSc1nc2ccccc2n1CCc1ccccc1)c1ccc(O)c(O)c1 | 0 | 0 | 63 | 0 | 0
COc1ccc(CCNC(=O)CC2Nc3ccccc3NC2=O)cc1OC (centres undefined) | 0 | 0 | 52 | 0 | 0
CCOc1ccc(S(=O)(=O)NCCC(=O)NCc2ccccn2)cc1 | 0 | - | - | - | 0
COc1cc2c(cc1NC(=O)C(C)Sc1ccc(NC(C)=O)cc1)oc1ccccc12 (centres undefined) | 0 | 0 | 82 | 0 | 0
CCOc1ccc(Cl)cc1CSc1n[nH]c(C)n1 | 0 | 0 | 0 | 0 | 0
CN(Cc1cn(C)nc1-c1ccccc1F)CC1CCN(Cc2ccccc2)CC1 | 0 | - | - | - | 0
O=C(O)COc1ccccc1C(Nc1ccccn1)c1cc(Cl)c2cccnc2c1O (centres undefined) | 0 | 0 | 51 | 0 | 0
Cc1ccc2nc(-c3ccccc3)cc(C(=O)NCC(c3ccco3)N(C)C)c2c1 (centres undefined) | 0 | - | - | - | 0
Cc1sc2ncnc(N3CCC(C(=O)NNC(=O)COc4ccccc4Cl)CC3)c2c1C | 0 | - | - | - | 0
O=C(CSc1nc2ccccc2o1)N/N=C/c1ccc(O)c(O)c1 | 0 | - | - | - | 0
Cn1cc(Br)cc2nc(C(F)(F)F)nc1-2 | 0 | 0 | 0 | 0 | 0
FC(F)(F)c1cccc(N2CCC(N=CN3CCCCCC3)=N2)c1 | 0 | 0 | 0 | 0 | 0
c1coc(C2=Nc3cccc4cccc(c34)N2)c1 | 0 | 0 | 60 | 0 | 0
COc1ccc(C(NC(C)=O)c2cc(Cl)c3cccnc3c2O)cc1OC (centres undefined) | 0 | 0 | 66 | 0 | 0
CC1=C(CC(=O)c2ccc(Cl)cc2)C(=O)c2ccccc2C1=O | 0 | 0 | 0 | 56 | 0
CC(C)C(=O)NC(c1ccco1)c1ccc2cccnc2c1O (centres undefined) | 0 | 0 | 55 | 0 | 0
Cc1ccc2[nH]c(=O)c(C(c3nnnn3CC3CCCO3)N3CCCc4ccccc43)cc2c1 (centres undefined) | 0 | 0 | 80 | 0 | 0
CC(=O)OC(C)C1C2=C(C(=O)CC1(C)O)C(=O)c1c(ccc(-c3ccc4c(c3O)C(=O)C3=C(C4=O)C(C(C)OC(C)=O)C(C)(O)CC3=O)c1O)C2=O (centres undefined) | 0 | - | - | - | 61
CCOC(=O)c1c(C)[nH]c(C)c1C(=O)COC(=O)c1cc2ccccc2cc1OC | 0 | 0 | 0 | 0 | 0
CCOC(=O)SC1=N/C(=C\c2ccc(N(C)C)cc2)C(=O)S1 | 0 | 0 | 50 | 0 | 0
SMILES | HKDC1 inh | Diaphorase act | Diaph inh CS | G6PDH CS | PfG6PD inh
Cc1ccc(-c2cc(C(=O)O)c3cc(Br)ccc3n2)o1 | 0 | 0 | 0 | 0 | 75
N#Cc1c(-c2ccco2)cc(-c2cccnc2)nc1N | 0 | 0 | 52 | 0 | 0
CCOc1ccc(N(CC(=O)NC(C)CC)S(=O)(=O)c2c(C)noc2C)cc1 (centres undefined) | - | 0 | 0 | 0 | -
O=C(NNC1CC(=O)N(c2ccc(Cl)cc2)C1=O)c1ccco1 (centres undefined) | 0 | 0 | 0 | 0 | 0
O=c1nc2s/c(=C\c3ccc(-c4ccccc4[N+](=O)[O-])o3)c(=O)n2nc1-c1ccccc1 | 0 | 0 | 69 | 0 | 0
Cc1cc[n+](C2=C([O-])c3ccccc3C(=O)/C2=N\S(=O)(=O)c2cccs2)cc1C | 0 | 0 | 0 | 54 | 0
Cc1ccc(NC(=O)c2ccc(-n3cncn3)c([N+](=O)[O-])c2)cc1 | 0 | 0 | 0 | 0 | 0
CCOc1ccc(C(Nc2cccnc2)c2cc(Cl)c3cccnc3c2O)cc1 (centres undefined) | 0 | 0 | 0 | 0 | 0
COc1ccc(OC)c(C(=O)CSc2nc3ncccc3[nH]2)c1 | 0 | 0 | 0 | 0 | 0
CC(=O)N=Cc1c(C)c(C#N)c(=O)n(C)c1O | 0 | 0 | 0 | 0 | 0
